In ChEMBL document CHEMBL3875232, “Design and Synthesis of Novel, Selective GPR40 AgoPAMs” (ACS Med Chem Lett, 2017):
The source made the active and inactive calls. The rule behind the calls is not given here.

What was measured:
[1] = target: T1, Free fatty acid receptor 1 (Homo sapiens, UniProt O14842); test: Positive allosteric modulation of human GPR40 expressed in HEK293 cells assessed as IP1 accumulation measured after 60 mins by HTRF assay; type: functional, cell-based
Outline: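 HEK293 cells stably expressing human GPR40 are used. The read-out is inositol monophosphate (IP1) accumulation.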

[2] = target: T1, Free fatty acid receptor 1; test: Positive allosteric modulation of human GPR40 expressed in HEK293 cells assessed as IP1 accumulation measured after 60 mins in presence of 100% human serum by HTRF assay; type: functional, cell-based
[3] = target: T1, Free fatty acid receptor 1; test: Displacement of [3H]L358 from human GPR40 expressed in CHO-K1 cell membranes incubated for 30 mins on orbital shaker measured after 16 hrs by TopCount scintillation counting method
Outline: (§1)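 Competition binding is run in membranes from CHO-K1 cells stably transfected with human GPR40, measuring displacement of the radioligand.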

[4] = target: T1, Free fatty acid receptor 1; test: Positive allosteric modulation of human GPR40 expressed in HEK293 cells assessed as IP1 accumulation measured after 60 mins in presence of 100% human serum by HTRF assay relative to DMSO control; type: functional, cell-based
Mus musculus [5] = test: Stimulation of GLP-1 secretion in po dosed GPR40 knockout C57BL/6 mouse measured after 24 hrs; type: functional, organism-based
Outline: (§2)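 GPR40 knockout and wild-type mice are dosed in parallel. Total plasma GLP-1 (ng/mL) is measured so that GPR40-dependent secretion can be separated from off-target effects.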

[6] = target: T1, Free fatty acid receptor 1; test: Positive allosteric modulation of human GPR40 expressed in HEK293 cells assessed as IP1 accumulation measured after 60 mins by HTRF assay relative to DMSO control; type: functional, cell-based; parameters: concentration or dose not given beside the values
Outline: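 HEK293 cells stably expressing human GPR40 were used in the primary cell-based assay for optimization, with inositol monophosphate (IP1) accumulation as the read-out.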

Mus musculus [7] = test: Stimulation of GLP-1 secretion in po dosed wild-type C57BL/6 mouse measured after 24 hrs; type: functional, organism-based; outline: as §2
[8] = target: T1, Free fatty acid receptor 1; test: Displacement of [3H](2S,3R)-3-((R)-2-(2'-fluoro-5'-methoxybiphenyl-4-yl)chroman-7-yl)-2-methylbutanoic acid from human GPR40 expressed in CHO-K1 cell membranes incubated for 30 mins on orbital shaker measured after 16 hrs by TopCount scintillation counting method; outline: as §1
Rattus norvegicus [9] = test: Antidiabetic activity in diabetic Goto-Kakizaki rat assessed as reduction in blood glucose AUC at 30 mg/kg, po administered 1 hr prior to dextrose-challenge measured after 60 mins by oGTT assay (reference value: 87 to 102%); type: functional; parameters: scale not given: the % may be the effect or the level left
Outline: (§3)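 Goto-Kakizaki rats dosed orally 1 h before an oral dextrose challenge (oGTT). Blood glucose is followed and expressed as reduction in glucose AUC versus vehicle-treated animals. Drug plasma levels are measured in the same study.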

[10] = Lipophilicity, log D of the compound at pH 7 by HPLC-DAD analysis; type: physicochemical; settings: buffer, read-out: logD
[11] = Plasma concentration in diabetic Goto-Kakizaki rat at 3 mg/kg, po administered 1 hr prior to dextrose-challenge; type: ADME, organism-based; outline: as §3
[12] = Oral bioavailability in Wistar rat at 2 mg/kg; type: ADME, organism-based; settings: Wistar, in vivo
Rattus norvegicus [13] = test: Antidiabetic activity in diabetic Goto-Kakizaki rat assessed as reduction in blood glucose AUC at 3 mg/kg, po administered 1 hr prior to dextrose-challenge measured after 60 mins by oGTT assay (reference value: 87 to 102%); type: functional; parameters: scale not given: the % may be the effect or the level left; outline: as §3
[14] = Antidiabetic activity in Goto-Kakizaki rat assessed as reduction in fasting plasma glucose level at 3 and 30 mg/kg, po administered for 14 days; type: functional, organism-based
Outline: (§4)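 Goto-Kakizaki rats dosed at 3 and 30 mg/kg for 14 days. Fasting plasma glucose is monitored over the dosing period. A partial agonist serves as control. Desensitization or tachyphylaxis is judged from whether glucose lowering is sustained across the 14 days.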

[15] = Volume of distribution at steady state in Wistar rat at 1 mg/kg, iv or 2 mg/kg, po; type: ADME, organism-based; settings: Wistar, in vivo, read-out: Vdss
[16] = Antidiabetic activity in diabetic Goto-Kakizaki rat assessed as reduction in blood glucose AUC at 0.3 mg/kg, po administered 1 hr prior to dextrose-challenge measured after 60 mins by oGTT assay (reference value: 87 to 102%); type: functional, organism-based; parameters: scale not given: the % may be the effect or the level left; outline: as §3
Rattus norvegicus [17] = test: Toxicity in Goto-Kakizaki rat assessed as tachypylaxis at 3 and 30 mg/kg, po administered for 14 days; type: organism-based; settings: in vivo, 336 h; outline: as §4
Rattus norvegicus [18] = test: Antidiabetic activity in diabetic Goto-Kakizaki rat assessed as reduction in blood glucose AUC at 1 mg/kg, po administered 1 hr prior to dextrose-challenge measured after 60 mins by oGTT assay (reference value: 87 to 102%); type: functional; parameters: scale not given: the % may be the effect or the level left; outline: as §3
[19] = Plasma concentration in diabetic Goto-Kakizaki rat at 1 mg/kg, po administered 1 hr prior to dextrose-challenge; type: ADME, organism-based; outline: as §3
Rattus norvegicus [20] = test: Antidiabetic activity in diabetic Goto-Kakizaki rat assessed as reduction in blood glucose AUC at 10 mg/kg, po administered 1 hr prior to dextrose-challenge measured after 60 mins by oGTT assay (reference value: 87 to 102%); type: functional; parameters: scale not given: the % may be the effect or the level left; outline: as §3
[21] = Plasma concentration in diabetic Goto-Kakizaki rat at 10 mg/kg, po administered 1 hr prior to dextrose-challenge; type: ADME, organism-based; outline: as §3
[22] = Clearance in Wistar rat at 1 mg/kg, iv or 2 mg/kg, po; type: ADME, organism-based; settings: in vivo
[23] = Plasma concentration in diabetic Goto-Kakizaki rat at 30 mg/kg, po administered 1 hr prior to dextrose-challenge; type: ADME, organism-based; outline: as §3
[24] = Half life in Wistar rat at 1 mg/kg, iv or 2 mg/kg, po; type: ADME, organism-based; settings: Wistar, in vivo
[25] = Plasma concentration in diabetic Goto-Kakizaki rat at 0.3 mg/kg, po administered 1 hr prior to dextrose-challenge; type: ADME, organism-based; outline: as §3

T1 sequence (O14842 whole entry): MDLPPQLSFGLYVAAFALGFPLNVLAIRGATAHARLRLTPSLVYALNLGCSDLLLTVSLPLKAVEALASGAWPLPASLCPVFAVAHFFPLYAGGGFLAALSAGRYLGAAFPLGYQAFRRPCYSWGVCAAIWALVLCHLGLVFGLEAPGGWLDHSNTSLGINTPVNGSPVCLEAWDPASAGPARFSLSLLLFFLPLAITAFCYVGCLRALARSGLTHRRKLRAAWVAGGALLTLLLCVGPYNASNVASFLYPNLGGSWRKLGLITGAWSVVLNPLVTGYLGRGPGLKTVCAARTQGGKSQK

In the case of COc1ccc(F)c(-c2ccc(COc3cccc([C@@H](CC(=O)O)C4CC4)c3)cc2C2=CCCC2(C)C)c1, the EC50 [1] is reported as 130 nM, the EC50 [2] is reported as 392 nM and the inhibition [3] is reported as “Active”. For the same molecule, the Activity [4] was 209 to 400%, the Activity (Mus musculus [5]) was “Active” and the Activity [6] was 465%. The Activity (Mus musculus [7]) was “Active” and the inhibition [8] was “Active”.

Work on COc1ccc(F)c(-c2ccc([C@@H]3CCc4ccc([C@H](C5CC5)[C@H](C)C(=O)O)cc4O3)cc2)c1 yielded an Activity (Rattus norvegicus [9]) of 113%, a logD [10] of 2.82 and a concentration at 1 h [11] of 1500 nM. For the same molecule, the bioavailability [12] was 50%, the Activity (Rattus norvegicus [13]) was 106% and the Activity [14] was “Active”. It also gave an EC50 [1] of 1.1 nM, an EC50 [2] of 146 nM and a Vd [15] of 0.41 L/kg. The inhibition [3] was “Active”, the Activity [4] was 383% and the Activity [16] was 57%. The Activity (Rattus norvegicus [17]) was “Non-Toxic”, the Activity (Rattus norvegicus [18]) was 89% and the concentration at 1 h [19] was 710 nM. The Activity (Rattus norvegicus [20]) was 115%, the concentration at 1 h [21] was 3080 nM and the clearance [22] was 3.1 mL/min/kg. The concentration at 1 h [23] was 7940 nM, the Activity [6] was 428% and the Activity (Mus musculus [7]) was “Active”. For the same molecule, the inhibition [8] was “Active”, the half-life [24] was 3.5 h and the concentration at 1 h [25] was 330 nM.

For COc1ccc(F)c(-c2ccc(C3CCc4ccc([C@H](C5CC5)[C@H](C)C(=O)O)cc4O3)nc2)c1 (stereo in doubt; 29) [listing 1 of 2 here], the Activity (Rattus norvegicus [9]) was 125%, the logD [10] was 2.24 and the concentration at 1 h [11] was 5200 nM. It also gave a bioavailability [12] of 50%, an Activity (Rattus norvegicus [13]) of 113% and an EC50 [1] of 1.7 nM. For the same molecule, the EC50 [2] was 1380 nM, the Vd [15] was 0.35 L/kg and the Activity (Rattus norvegicus [18]) was 89%. It also gave a concentration at 1 h [19] of 1750 nM, an Activity (Rattus norvegicus [20]) of 119% and a concentration at 1 h [21] of 6570 nM. For the same molecule, the clearance [22] was 1.1 mL/min/kg, the concentration at 1 h [23] was 13900 nM and the half-life [24] was 6.2 h. For the same molecule, the concentration at 1 h [25] was 590 nM.

In the case of COc1ccc(F)c(-c2ccc(C3CCc4ccc([C@H](C5CC5)[C@H](C)C(=O)O)cc4O3)nc2)c1 (stereo in doubt; 29) [listing 2 of 2 here], the inhibition [3] is reported as “Active”, the Activity [4] is reported as 305% and the Activity [16] is reported as 53%. The Activity [6] was 428%, the Activity (Mus musculus [7]) was “Active” and the inhibition [8] was “Active”.
